Where two headings read alike, the source gives them in different places.
Experiments:
[1] = tested on: intracellular L. (L.) infantum chagasi amastigotes; experiment: Activity against intracellular amastigotes in infected peritoneal macrophages; type: cell-based, Leishmania (Leishmania) infantum chagasi; conditions: ratio of IC50 promastigotes to amastigotes
Procedure, shortened: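 For amastigotes, BALB/c peritoneal macrophages were plated on coverslips at 4 × 10⁵/well for 24 h. They were infected with hamster-spleen amastigotes at 10:1 for 24 h and washed. Compound was added for 5 days at 37 °C, 5% CO₂. Giemsa counts in 400 macrophages (untreated = 100%) gave a sigmoid-fit IC50, two experiments in duplicate.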

[2] = tested on: L. (L.) infantum chagasi promastigotes; experiment: L.; type: cell-based, Leishmania (Leishmania) infantum chagasi; conditions: evaluation of the IC50
Procedure, shortened: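 Promastigotes (MHOM/BR/1972/LD; M-199 with 10% FBS, 0.25% haemin) were seeded at 1 × 10⁶ cells/well. Two-fold serial dilutions were applied for 24 h at 24 °C. MTT was added for 4 h at 24 °C, formazan was dissolved in 10% SDS for 18 h, and OD was read at 570 nm. Viability was normalised to untreated promastigotes (100%). IC50 came from a sigmoid dose-response fit, three experiments in duplicate.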

[3] = ref Chakravarti & Sem Gupta 1950, cited from earlier work
[4] = tested on: L. (L.) infantum chagasi amastigotes; experiment: Treatment of L.; type: in vivo, BALB/c mice; conditions: 50 mg Sb5+/kg/day i.p., four consecutive days
Procedure, shortened: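 Female BALB/c mice (20-24 g) were infected i.v. by the retro-bulbar route with 1-2 x 10⁷ hamster-spleen amastigotes/150 µL. From day 7, groups of 4 received 50 mg Sb⁵⁺/kg/day i.p. for four consecutive days; controls received PBS. Mice were euthanised two weeks post-infection and liver and spleen were weighed. Amastigotes per 400 nuclei on Giemsa imprints × organ weight (g) gave Leishman-Donovan units.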

[5] = ref Rees et al. (1980), cited from earlier work

| Compound | fold more active against amastigotes than against promastigotes [1] [fold] | susceptibility of promastigotes [2] | time to complete elimination after administration ([3]; healthy individuals, renal excretion) [h] | antimony in the urine 36 h after drug administration ([3]; ill patients (VL), 36 h) | parasite burden in the spleen, mean (SD) ([4]; untreated control 41.69 (8.60)) | parasite burden in the liver, mean (SD) ([4]; untreated control 3,331 (1,745)) | excreted in the urine ([5]; administered intravenously, after 6 h) [%] | excreted in the urine ([5]; intramuscular injection, after 6-8 h) |
| --- | --- | --- | --- | --- | --- | --- | --- | --- |
| meglumine antimoniate [MA] | 680 | not susceptible | 24 | traces of antimony were still observed in the urine | 32.17 (19.20) amastigotes per gram | 2,696 (1,472) amastigotes per gram | – | – |
| O.O.O.O.O.O.O.O.O.O=C([O-])[C@@H]1[O][Sb](=[O])([O][Sb]2(=[O])[O][C@H]([C@H](O)CO)[C@H](O)[C@H](C(=O)[O-])[O]2)[O][C@H]([C@H](O)CO)[C@@H]1O.[Na+].[Na+].[Na+] (some centres unmarked) [sodium stibogluconate] | – | – | – | – | – | – | 96 | 80-91% |

Reference: article PMC3970594 (Memórias do Instituto Oswaldo Cruz, 2013)
